Reference: PMC7617399 (Nature microbiology, 2016)
Like-named read-outs stand apart in the source and are kept apart here.

Columns and labels:
[1] = MTS cell viability assay, TREx BCBL1-Rta; type: cell-based, human; settings: human, TREx BCBL1-Rta cells
Summary of the method: (§1)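 MTS assay: TREx BCBL1-Rta plated at 1×10^6 cells/ml and treated at once with test compound in DMSO (0.1% of volume, also added to controls). Viability read at 24 and 72 h. Biological replicates.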

[2] = target: purified recombinant UAP56 (GST-UAP56) (Homo sapiens, UniProt Q13838); assay: UAP56 ATPase assay; type: biochemical
Chain of purified recombinant UAP56 (GST-UAP56) (Q13838 whole entry): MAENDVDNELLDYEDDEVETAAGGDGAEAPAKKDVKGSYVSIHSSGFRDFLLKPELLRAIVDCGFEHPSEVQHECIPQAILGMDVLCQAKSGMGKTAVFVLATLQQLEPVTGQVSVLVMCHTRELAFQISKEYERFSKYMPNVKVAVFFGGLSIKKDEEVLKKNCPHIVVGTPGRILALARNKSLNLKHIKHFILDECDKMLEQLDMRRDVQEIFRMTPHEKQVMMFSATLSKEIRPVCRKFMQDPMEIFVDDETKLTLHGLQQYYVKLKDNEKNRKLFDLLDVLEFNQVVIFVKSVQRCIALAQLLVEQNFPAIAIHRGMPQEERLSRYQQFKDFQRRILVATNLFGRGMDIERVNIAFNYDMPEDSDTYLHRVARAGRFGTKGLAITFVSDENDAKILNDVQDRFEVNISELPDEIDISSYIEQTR
Summary of the method: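 2.5 μM GST-UAP56 (E. coli BL-21, glutathione-eluted, buffer-exchanged) with 50 μM yeast tRNA, 35 μM ATP, 2 mM MgCl2, 50 mM KCl, 50 mM Tris/HCl pH 7.6. Screening at 100 μM final compound. IC50 series delivered in DMSO (1% of reaction). 37°C, 30 min, remaining ATP read by Kinase-Glo luminescence. Biological replicates.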

[3] = system: KSHV viral load in TREx BCBL1-Rta cells; assay: KSHV replication assay; type: cell-based; settings: for EC50: read-out: EC50 72 h (μM) (Viral load)
[4] = system: KSHV minor capsid protein (mCP) expression in TREx BCBL1-Rta cells; assay: Viral late protein mCP expression; type: cell-based; settings: for EC50: read-out: EC50 24 h (μM) (mCP expression)
ORF57-UAP56 interaction = ORF57-UAP56 interaction (Homo sapiens, UniProt Q13838); assay: Co-immunoprecipitation of ORF57 with UAP56; type: cell-based, KSHV / human; settings: nucleotide added to HEK-293T lysates (1.25 mM or concentration series)
Chain of ORF57-UAP56 interaction (P82979 2-210): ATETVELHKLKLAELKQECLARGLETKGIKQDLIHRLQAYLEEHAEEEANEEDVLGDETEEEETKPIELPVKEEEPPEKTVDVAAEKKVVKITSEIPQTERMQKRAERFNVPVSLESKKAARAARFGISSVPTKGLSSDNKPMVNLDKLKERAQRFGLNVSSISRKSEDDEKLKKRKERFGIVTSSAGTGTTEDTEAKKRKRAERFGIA
Chain of ORF57-UAP56 interaction (Q13838 2-428): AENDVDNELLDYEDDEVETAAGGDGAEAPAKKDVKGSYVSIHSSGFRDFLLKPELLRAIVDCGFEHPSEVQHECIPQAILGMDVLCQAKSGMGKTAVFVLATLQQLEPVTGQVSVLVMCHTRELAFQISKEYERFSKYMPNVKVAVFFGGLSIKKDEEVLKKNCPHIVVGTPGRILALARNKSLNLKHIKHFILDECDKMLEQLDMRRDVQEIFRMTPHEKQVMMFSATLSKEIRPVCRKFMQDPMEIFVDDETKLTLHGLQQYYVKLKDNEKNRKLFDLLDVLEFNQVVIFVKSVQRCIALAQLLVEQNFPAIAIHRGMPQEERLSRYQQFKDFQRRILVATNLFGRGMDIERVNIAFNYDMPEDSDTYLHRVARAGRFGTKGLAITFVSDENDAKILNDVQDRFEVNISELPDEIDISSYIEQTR
Summary of the method: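 1×10^6 HEK-293T transfected with 1 μg ORF57-GFP or GFP plasmid (Lipofectamine), lysed after 24 h on ice for 20 min in modified RIPA (50 mM Tris/HCl, 150 mM NaCl, 1% NP40-alternative, pH 7.6) plus RNase A. Lysate clarified, pre-cleared on protein A for 2 h at 4°C, pulled down on GFP-trap beads with ATP, ADP or ATPγS for 2.5 h at 4°C. Western blot.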

recombinant GST-UAP56 = recombinant GST-UAP56 (Homo sapiens, UniProt Q13838); assay: Microscale thermophoresis binding to UAP56; settings: read-out: KD (microscale thermophoresis); FITC-labelled GST-UAP56, 37°C
Chain of recombinant GST-UAP56 (Q13838 whole entry): as the sequence (Q13838 whole entry) above
Summary of the method: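 GST-UAP56 FITC-labelled, desalted into 20 mM HEPES pH 7.4 with 2 mM MgCl2, used at 100–500 nM. Titrated with test compound in a 1:1 serial dilution from 4.5 mM, final DMSO 20% (v/v). LED power 10–60%, 37°C. KD fitted in thermophoresis mode. Biological replicates.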

HSV-1 [5] = assay: Infectious HSV-1 virion production; type: cell-based
TREx BCBL1-Rta cells [6] = assay: MTS cell viability assay, TREx BCBL1-Rta; type: cell-based, human; settings: TREx BCBL1-Rta, MTS, mean ± s.e.m.
Summary of the method: as §1

[7] = target: ADP-bound purified recombinant UAP56 (Homo sapiens, UniProt Q13838); assay: ADP displacement assay; type: binding
Chain of ADP-bound purified recombinant UAP56 (Q13838 whole entry): as above
Summary of the method: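 Pre-formed ADP-bound enzyme: 5 μM GST-UAP56 (E. coli BL-21) run with 5 μM ATP for 30 min under ATPase-assay buffer conditions. Leftover ATP depleted with ADP-Glo reagent, then test compound added at rising concentrations and incubated 37°C for 30 min. Freed ADP converted to ATP and read by luminescence. n = 3 biological replicates.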

TREx BCBL1-Rta cells [8] = assay: Apoptosis assay; type: cell-based, human; settings: 72 h, CCT018159 at 2.5 μM
Summary of the method: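 TREx BCBL1-Rta cells exposed to DMSO or test compound for 72 h, washed, then incubated in HEPES buffer with Annexin-V-fluorescein plus propidium iodide to mark apoptotic and necrotic cells. Analysis by flow cytometry. Biological replicates.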

[9] = system: ORF57-mediated ORF47 mRNA stabilization and export in HEK-293T cells; assay: Viral mRNA export assay; type: cell-based, KSHV; settings: 2.5 μM, 18 h
Summary of the method: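 HEK-293T co-transfected with GFP or ORF57-GFP plus an intronless ORF47 reporter, then exposed to DMSO or test compound for 18 h. RNA taken from whole-cell and cytoplasmic fractions. ORF47 measured by qRT-PCR, normalised to GAPDH, ΔΔCT. n = 3, unpaired t test.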

HEK-293T cells = assay: MTS cell viability assay, HEK-293T; type: cell-based, human
Summary of the method: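 MTS assay: HEK-293T plated at 0.5×10^6 cells/ml 24 h ahead, then given test compound in DMSO (0.1% of volume, also added to controls). Readings normalised to DMSO wells, n = 5. CC50 from four-parameter variable-slope non-linear regression.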

[10] = system: ORF57-mediated nuclear retention of cellular bulk mRNA in HEK-293T cells; assay: Fluorescence in situ hybridization of poly; type: cell-based, human; settings: ORF57-GFP expressing HEK-293T, 24 h treatment
Summary of the method: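 HEK-293T transfected with GFP or ORF57-GFP for 6 h, then DMSO or test compound for 24 h. Poly(A) RNA detected with 5′ Alexa Fluor 546-labelled oligo dT(70) probe, nuclei stained with DAPI, confocal imaging. Cells showing nuclear mRNA retention counted. 4 independent experiments.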

hTREX-UAP56 interaction = hTREX-UAP56 interaction (Homo sapiens, UniProt Q13838); assay: Co-immunoprecipitation of endogenous hTREX with UAP56; type: cell-based; settings: up to 0.5 mM added to the lysate
Chain of hTREX-UAP56 interaction (Q13838 2-428): as the sequence (Q13838 2-428) above
Chain of hTREX-UAP56 interaction (P82979 2-210, further chain): as the sequence (P82979 2-210) above

HCMV = assay: Infectious HCMV virion production; type: cell-based
KSHV = assay: Infectious KSHV virion production; type: cell-based; settings: 2.5 μM, supernatant 72 h after induction
Summary of the method: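 0.8×10^6 TREx BCBL1-Rta cells reactivated with 2 μg/ml doxycycline and treated with test compound or DMSO. Supernatants filtered at 72 h and used 1:1 on 1×10^6 HEK-293T. At 24 h post-infection, TRIzol RNA assayed by qRT-PCR for viral mRNA, normalised to GAPDH, shown as fold change against DMSO.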

[11] = system: KSHV latent nuclear antigen (LANA); assay: LANA immunoblotting; type: cell-based; settings: immunoblot, range of concentrations
HSP90 = settings: read-out: Ki (HSP90); reported value; cited from earlier work
HSV-1 [12] = assay: HSV-1 plaque assay after primary infection; type: cell-based; settings: increasing concentrations, HFF cells
Summary of the method: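 HFF (2×10^5) infected with HSV-1 at MOI 0.001 for 1 h and washed twice in PBS. Cells then overlaid with plaque agar (growth medium 1:1 with 2% agarose, 37°C) holding test compound or DMSO (0.1% final). Agarose lifted at 96 h, cells fixed 10 min in 4% paraformaldehyde, stained with 0.5% crystal violet, plaques counted by eye. Lysis also imaged directly.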

[13] = reactivated TREx BCBL1-Rta, 72 h, qPCR, mean ± s.e.m.

`CCc1cc(-c2n[nH]c(C)c2-c2ccc(OC)cc2)c(O)cc1O` [Cmpd. 3, 4-Ethyl-6-(4-(4-methoxyphenyl)-3-methyl-1H-pyrazol-5-yl)benzene-1,3-diol] showed a CC50 at 24 h [1] of 27.9 ± 2.7 µM, a CC50 at 72 h [1] of 14.7 ± 0.5 µM and an IC50 [2] of 88.7 ± 7.9 µM. For the same compound, the EC50 ([3]; Human gammaherpesvirus 8, 72 h) was 2.7 ± 0.2 µM and the EC50 ([4]; Human gammaherpesvirus 8, 24 h) was 2.4 ± 0.4 µM.

In the case of `Nc1ncnc2c1ncn2[C@@H]1O[C@H](COP(=O)(O)OP(=O)(O)OP(=O)(O)O)[C@@H](O)[C@H]1O` [ATP], the “effect of nucleotide on ORF57-UAP56/hTREX interaction” value (ORF57-UAP56 interaction) is reported as “enhanced” and the Kd (recombinant GST-UAP56) is reported as 30.1 ± 4.5 µM.

`CCc1cc(-c2n[nH]c(C(=O)O)c2-c2ccc(OC)cc2)c(O)cc1O` [Cmpd. 4, 3-(5-Ethyl-2,4-dihydroxyphenyl)-4-(4-methoxyphenyl)-1H-pyrazole-5-carboxylic acid] gave a CC50 at 24 h [1] of about 820 µM, a CC50 at 72 h [1] of over 1000 µM and an IC50 [2] of over 1000 µM. For the same compound, the EC50 ([3]; Human gammaherpesvirus 8, 72 h) was 138 ± 45.2 µM and the EC50 ([4]; Human gammaherpesvirus 8, 24 h) was over 1000 µM.

In the case of `CCc1cc(-c2n[nH]c(C)c2-c2ccc3c(c2)OCCO3)c(O)cc1O` [CCT018159], the “reduction in infected cells (HSV-1 re-infection)” value (HSV-1 [5]; 2.5 μM) is reported as 50%, the “reduction in infected cells (HSV-1 re-infection)” value (HSV-1 [5]; 5 μM) is reported as 95% and the CC50 (TREx BCBL1-Rta cells [6]; read-out: CC50 24 h (μM) (Cell viability), 24 h) is reported as 21.1 ± 1.6 µM. The CC50 (TREx BCBL1-Rta cells [6]; read-out: CC50 72 h (μM) (Cell viability), 72 h) was 16.6 ± 1.1 µM, the “mode of inhibition (ADP displacement)” value ([7]; ADP-bound UAP56, increasing concentrations) was “ATP/ADP-competitive inhibitor” and the IC50 ([7]; read-out: IC50 (ADP displacement)) was about 60 µM. The apoptosis (TREx BCBL1-Rta cells [8]) was “no increase in apoptosis”, the “reduction of UAP56 activity” value ([2]; at 100 μM (compound screening)) was over 70% and the “effect on ORF57-mediated ORF47 mRNA stabilization and export” value [9] was “abolished”. For the same compound, the non-cytotoxic concentrations (HEK-293T cells) was under 15 µM, the “potency of antiviral effect relative to IC50 on purified UAP56” value ([3]; discussion) was 30 fold and the “concentration of antiviral effect” value ([3]; discussion, assay not specified) was “around 2 μM”. The EC50 [3, 13] was 1.1 ± 0.1 µM, the mCP expression ([4]; at 2.5 μM) was “marked reduction” and the “concentrations at which mCP inhibition occurred” value ([4]; immunoblot) was 1 to 2.5 µM. For the same compound, the EC50 ([4]; reactivated TREx BCBL1-Rta, 24 h, mean ± s.e.m.) was 0.6 ± 0.1 µM, the Kd (recombinant GST-UAP56) was 76 ± 3.8 µM and the “effect on ORF57-mediated nuclear retention of poly(A) RNA” value [10] was “nuclear retention was lost”. For the same compound, the “effect on hTREX-UAP56 interaction” value (hTREX-UAP56 interaction) was “did not inhibit”, the “reduction of HCMV virion production” value (HCMV; 1 μM) was 50% and the “reduction of HCMV virion production” value (HCMV; 2.5 μM) was “over 99%”. For the same compound, the “reduction of viral mRNA in re-infected cells versus controls” value (KSHV) was 80%, the LANA degradation [11] was “no LANA degradation” and the Ki (HSP90) was 1.8 ± 0.3 µM. The “cell lysis, plaque size and plaque number” value (HSV-1 [12]) was “dramatically decreased”.

For `CO[C@H]1/C=C\C=C(/C)C(=O)NC2=CC(=O)C(NCCN(C)C)=C(C[C@@H](C)C[C@H](OC)[C@H](O)[C@@H](C)/C=C(\C)[C@@H]1OC(N)=O)C2=O` [Compound 17-DMAG], the apoptosis (TREx BCBL1-Rta cells [8]) was “increased levels of apoptosis and necrosis”, the “UAP56 ATPase inhibition” value ([2]; Supplementary Fig. 2a) was “no UAP56 ATPase inhibition” and the EC50 [3, 13] was 0.04 ± 0.01 µM. For the same compound, the “effect on ORF57-mediated nuclear retention of poly(A) RNA” value [10] was “failed to relieve” and the LANA degradation [11] was “enhanced”.

For `Nc1ncnc2c1ncn2[C@@H]1O[C@H](CO[P@](=O)(O)O[P@](=O)(O)O[P@@](=O)(O)S)[C@@H](O)[C@H]1O` [ATPγS, Adenosine 5′-O-(3-thio)triphosphate], the “effect of nucleotide on ORF57-UAP56/hTREX interaction” value (ORF57-UAP56 interaction) was “significantly inhibited”.

For `Nc1ncnc2c1ncn2[C@@H]1O[C@H](COP(=O)(O)OP(=O)(O)O)[C@@H](O)[C@H]1O` [ADP], the “effect of nucleotide on ORF57-UAP56/hTREX interaction” value (ORF57-UAP56 interaction) was “disrupted”.
